Assay results from ChEMBL document CHEMBL4017532, “Multifunctional Hybrid Compounds Derived from 2-(2,5-Dioxopyrrolidin-1-yl)-3-methoxypropanamides with Anticonvulsant and Antinociceptive Properties” (J Med Chem, 2017).
Active and inactive are the calls of the source.

Assays:
[1] = system: Mus musculus; test: Antinociceptive activity in Albino Swiss CD-1 mouse assessed as inhibition of capsaicin-induced nociception by measuring time spent licking injected paw at 50 mg/kg, ip administered 30 mins mins prior to capsaicin challenge measured for 5 mins relative to control; format: functional; details: Swiss CD-1, ip
Procedure, shortened: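 Mice (male CD-1, 18–25 g) were pretreated ip 30 min before intraplantar capsaicin. Doses were 25, 50 or 100 mg/kg, or 100, 150 or 200 mg/kg for the reference. Vehicle was 1% Tween 80 at 10 mL/kg. Duration of nociceptive response was scored over 5 min after injection. Data are mean ± SEM of 8–10 mice, by one-way ANOVA with Dunnett's test against vehicle.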

[2] = system: Mus musculus; test: Anticonvulsant activity in ip dosed Albino Swiss CD-1 mouse assessed as protection against maximal electroshock-induced seizures pretreated up to 2 hrs followed by 50 Hz current induction for […] measured at time to peak effect; format: functional; details: Swiss CD-1, ip
[3] = system: Mus musculus; test: Antinociceptive activity in Albino Swiss CD-1 mouse assessed as inhibition of formalin-induced neurogenic pain response administered ip 30 mins before formalin injection measured up to 5 mins; format: functional; details: Swiss CD-1, ip
Procedure, shortened: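 Male CD-1 mice were given test agents ip 30 min before subcutaneous intraplantar formalin. Doses were 12.5, 25 or 50 mg/kg, or 100, 150 or 200 mg/kg for the reference. Vehicle was 1% Tween 80 at 10 mL/kg. Paw licking time was recorded in phase I (0–5 min) and phase II (15–30 min). Data are mean ± SEM of 8–10 mice, by Dunnett's test. ED50 was obtained by log-probit analysis with 95% confidence limits.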

[4] = Retention time of the compound by LC-MS method
[5] = system: Mus musculus; test: Antiallodynic activity in oxaliplatin-induced Albino Swiss CD-1 mouse model of peripheral neuropathy assessed as elevation in pain sensitivity threshold at 100 mg/kg, ip administered 30 mins prior to oxaliplatin challenge relative to control; format: functional
Procedure, shortened: (§1)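 Male CD-1 mice, 18–25 g, that had developed oxaliplatin-induced tactile allodynia were dosed ip 30 min before testing. Doses were 25, 50 or 100 mg/kg, or 50, 100 or 150 mg/kg for the reference. Vehicle was 1% aqueous Tween 80. Paw-withdrawal force was measured by von Frey filaments. Data are mean ± SEM, analysed by repeated-measures ANOVA with Dunnett's test against oxaliplatin plus vehicle mice.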

[6] = organism: Rattus norvegicus; test: Displacement of [3H]diltiazem from L-type calcium channel diltiazem binding site in rat cerebral cortical membranes at 100 uM after 60 mins; format: cell membranes
Procedure, shortened: (§2)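 Radioligand binding was run as a contract service. Percent inhibition of specific labelled-ligand binding was measured at 100 μM test compound, or 200 μM for hERG.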

[7] = system: Mus musculus; test: Antiallodynic activity in oxaliplatin-induced Albino Swiss CD-1 mouse model of peripheral neuropathy assessed as elevation in pain sensitivity threshold administered ip 30 mins prior to oxaliplatin challenge; format: functional, organism-based; procedure, shortened: as §1
[8] = system: Mus musculus; test: Anticonvulsant activity in Albino Swiss CD-1 mouse assessed as inhibition of pentylenetetrazole-induced seizures at 100 mg/kg, ip administered up to 0.5 hrs prior to PTZ induction measured after 30 mins relative to control; format: functional; design: scale not given: the % may be the effect or the level left
[9] = system: Mus musculus; test: Antiallodynic activity in oxaliplatin-induced Albino Swiss CD-1 mouse model of peripheral neuropathy assessed as elevation in pain sensitivity threshold at 50 mg/kg, ip administered 30 mins prior to oxaliplatin challenge relative to control; format: functional; procedure, shortened: as §1
[10] = system: Mus musculus; test: Anticonvulsant activity in ip dosed Albino Swiss CD-1 mouse assessed as protection against 32 mA current-induced seizure treated up to 2 hrs prior to 6-Hz current induction measured at time to peak effect; format: functional; details: Swiss CD-1, ip
[11] = system: Mus musculus; test: Toxicity in Albino Swiss CD-1 mouse assessed as motor coordination impairment at 50 to 150 mg/kg, ip by rotarod test; format: organism-based; details: in vivo
[12] = organism: Rattus norvegicus; test: Displacement of [3H]GABA from GABA transporter in rat cerebral cortex at 100 uM by liquid scintillation spectrometry; procedure, shortened: as §2
[13] = system: Mus musculus; test: Protection index, ratio of TD50 for neurotoxicity in ip dosed Albino Swiss CD-1 mouse to ED50 for ip dosed Albino Swiss CD-1 mouse model of 6 Hz-induced siezures
Procedure, shortened: (§3)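 Acute neurological toxicity after ip dosing (1% Tween 80 suspension) was assessed in the mouse chimney test. TD50 with 95% confidence limits was derived by probit analysis. Protective index is TD50 from the chimney test divided by ED50 from the MES, scPTZ or 6 Hz test.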

[14] = system: Mus musculus; test: Anticonvulsant activity in Albino Swiss CD-1 mouse assessed as protection against maximal electroshock-induced seizures at 100 mg/kg, ip pretreated up to 2 hrs followed by 50 Hz current induction for […] relative to control; format: functional
[15] = system: Mus musculus; test: Antiallodynic activity in oxaliplatin-induced Albino Swiss CD-1 mouse model of peripheral neuropathy assessed as elevation in pain sensitivity threshold at 25 mg/kg, ip administered 30 mins prior to oxaliplatin challenge relative to control; format: functional; procedure, shortened: as §1
[16] = system: Mus musculus; test: Anticonvulsant activity in Albino Swiss CD-1 mouse assessed as inhibition of pentylenetetrazole-induced seizures by measuring time to peak effect at 100 mg/kg, ip administered up to 2 hrs prior to PTZ induction measured for 30 mins; format: functional
[17] = biological target: GABA-A receptor; alpha-1/beta-2/gamma-2 (Homo sapiens) (UniProt P14867+P47870+P18507); test: Displacement of [3H]muscimol from human GABAalpha1beta2gamma2 receptor expressed in CHO cells at 100 uM after 30 mins by liquid scintillation counting; format: cell-based; procedure, shortened: as §2
[18] = system: Mus musculus; test: Protection index, ratio of TD50 for neurotoxicity in ip dosed Albino Swiss CD-1 mouse to ED50 for ip dosed pentylenetetrazole induced seizure Albino Swiss CD-1 mouse model; procedure, shortened: as §3
[19] = system: Mus musculus; test: Anticonvulsant activity in ip dosed Albino Swiss CD-1 mouse assessed as inhibition of pentylenetetrazole-induced seizures administered up to 2 hrs prior to PTZ induction measured at time to peak effect; format: functional; details: Swiss CD-1, ip
[20] = system: Mus musculus; test: Antiallodynic activity in oxaliplatin-induced Albino Swiss CD-1 mouse model of peripheral neuropathy assessed as elevation in pain sensitivity threshold at […], ip administered 30 mins prior to oxaliplatin challenge relative to control; format: functional
[21] = organism: Mus musculus; test: Potency index, ratio of valproic acid ED50 to compound ED50 for protection against pentylenetetrazole-induced seizures in Albino Swiss CD-1 mouse; format: functional
[22] = system: Mus musculus; test: Protection index, ratio of TD50 for neurotoxicity in ip dosed Albino Swiss CD-1 mouse to ED50 for ip dosed maximal electroshock induced seizure Albino Swiss CD-1 mouse; procedure, shortened: as §3
[23] = organism: Rattus norvegicus; test: Displacement of (-)-[3H](-)D 888 from L-type calcium channel verapamil binding site in rat cerebral cortex at 100 uM; procedure, shortened: as §2
[24] = system: Mus musculus; test: Anticonvulsant activity in Albino Swiss CD-1 mouse assessed as protection against maximal electroshock-induced seizures by measuring time to peak effect at 100 mg/kg, ip pretreated up to 2 hrs followed by 50 Hz current induction for […]; format: functional
[25] = organism: Rattus norvegicus; test: Displacement of [3H]nitrendipine from L-type calcium channel dihydropyridine binding site in rat cerebral cortex at 100 uM by liquid scintillation spectrometry; procedure, shortened: as §2

SMILES: COCC(C(=O)N1CCN(c2ccc(C(F)(F)F)cc2)CC1)N1C(=O)CCC1=O (stereo not given)
- inhibition in vivo at 50 mg/kg [1]: 32.7%
- ED50 [2]: 79.5 to 83.3 mg/kg
- ED50 [3]: 26 mg/kg
- Retention time [4]: 6.11 min
- Activity [5]: 149.2%
- inhibition [6]: inactive
- Activity [7]: Dose-dependent effect
- Activity [8]: 75%
- Activity [9]: 121%
- ED50 [10]: 22.4 to 26.9 mg/kg
- Activity [11]: Non-Toxic
- inhibition [12]: inactive
- Ratio TD50/ED50 [13]: 5.8 - 8.9
- Activity [14]: 75 - 100%
- Activity [15]: 112.6%
- Time [16]: 0.5 h
- inhibition [17]: inactive
- Ratio TD50/ED50 [18]: 1.6
- ED50 [19]: 123 mg/kg
- Activity [20]: 122%
- Ratio ED50 [21]: 2
- Ratio TD50/ED50 [22]: 1.9 - 2.5
- inhibition [23]: inactive
- Time [24]: 0.25 to 1 h
- inhibition [25]: inactive
